B1: tRNA (parent)
chain: GUUCCGUUGGCGUAAUGGUAACGCGUCUCCCUCCUAAGGAGAAGACUGCGGGUUCGAGUCCCGUACGGAACG

This sample holds only a part of the variants without activity.

In this data set the parent is B1. In words: yeast fitness relative to wild type (ratio to wild type); higher = fitter; tRNA-Arg(CCU), competitive growth, 37 C, YPD. The method, boiled down:
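Changes in genotype frequencies gave Darwinian fitness relative to wild type. Frequencies were read by 100-nucleotide paired-end sequencing of gene amplicons before and after pooled Saccharomyces cerevisiae strains, carrying tRNA-Arg(CCU) gene variants at the native locus, were competed in YPD at 37°C for 24 hours in six replicates. A genotype was kept only with ≥ 100 starting reads, and estimates < 0.5 were set to 0.5.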
For the variant GUUCGGUCGGCGUAAUGGUAACGCGUCUCCCUCCUGAGGCGAAGACUGCGGGUUCGAGUCCCGUACGGAACG, the yeast fitness worked out at 0.55. With GUUCCGUUGGUGUAAUGGUAACGCGUCUCCCUCCUAAGGAGAAGACUGCGGGUUGGAGUCCCGUACGGAACG the figure was 0.594. With GUGCCGUUGGCGUAAUGGUAACGCGUCUCCCUCCAAAGGAGAAGACUGCGGGUUCGAGUCCCGUACGGAGCG, the yeast fitness is at most 0.5.

In the case of GUUGCGUUGGCGUAUUGCUAACCGGUCUCCCUCCUAAGGAGAAGACUGCGGGUUCCAGUCCCGUACGGAACG, the yeast fitness is at most 0.5. For GCUCCGUUGGGGUAAUGGUAACGCGUCUCCCUCCUAAGGAGAAGAAUGCGGGUUCGUGUCCCGUACGGAACG the value was at most 0.5; for GUUCCGUUCCCGUAAUGGUAACGCGUCUGCCUCCUAAGGAGAAGACUGCGGGUUCGAGUCCCGUAUGGAACG, at most 0.5. Consider GUUCCGUUGGCGGAAUGGUAACGCGUCUCCCUCCUAAGGAGAAGACUACGGGUUCGAGUCCGGUACGGUACG, for which the yeast fitness was 0.599. Consider GUUCCGUUGGCGUAAUGGUAACGCGUCUCCCUCCUAAGGAGAAGAUUGCGGGUUCAAGUCGCGUACGGAACG, for which the yeast fitness is at most 0.5. As to GUUCCGUUGGAGUAAUGGUAACGCGUCCCCCUCCUAAGGAGAAGACUGCGGGUUCGAGUCCCGUACGGUACG, the yeast fitness was at most 0.5. Consider GUUCAGUUGGCGCAAUGGUAACGCGUCUUCCUCCUAAGGAGAAGACUGCGGGUUCGAGUCCCGUAUGGAACG, for which the yeast fitness was 0.549.

In the case of GUUCCGUUGGCGUAAUGGUAAGGCGUCUCCCUCCUAAGGAGACGACUGCGGGUUCGAGUCCCGUACGGAUCG, the yeast fitness was 0.593. For GUUCCGUUGGCGCAAUGGUAACGCGUCUCCCUCCUAAGGAGGAGACUGCGGGUUCGAGUCGCGUACGGAACG, the yeast fitness was at most 0.5. For GUUCCGUUGGCGUAAUGGUAACGCGUCUUCCUCCUAAGGAGAAGACUGCGGGUUCAAGUCCCGUAUGGAACG, the yeast fitness came out at 0.619.

Consider GUUCCGUUGGCGUAGUGGUAACGCGUCUCCCUCCUAAGGAGAAGACGGCGGGUUCAAGUCCCGUACGGAACG, for which the yeast fitness is at most 0.5. Turning to GUUCCGUUGGCGUAAUGGUAACGCGUCUCCCUCAUAAGGAGAAGACUGCGGAUUCGAGUCCCGUACGGAACG, the yeast fitness amounted to 0.741. For GUUCCGUUGGCGUAAUGGUAAUGCGUCUCCGUCCUAAGGAGAAGACUGUGGGUUCGAGUCCCGUACGGAACG the value was 0.552; for GUUCCGUUGGCGUAGUGGUAACGCGUGUCCCUCCUAAGGAGAGGACUGCGGGUUCGAGACCCGUACGGAACG, at most 0.5. Take GUUCCGUUGGCGUAAUGGUAACGCGUCUCCAUCCUAAGGAGAAGACUGCGGGUUCGAGUCCCGUACGGAUCG: the yeast fitness worked out at 0.927. With GUUCCGUUGGCGUAACGGUAAGGCGUCUCCCUCCUAAGGAGAAGACUGCGGGUUCGAGUCCCGUACGGAACG, the yeast fitness amounted to 0.968.

In the case of GUUCCGUUGGCGUAAUGGUAACGCGUCUCCCUCCUAAGGAGAGGACUGCGGGUUCGAGUCCCAUACGGUACG, the yeast fitness was determined as 0.812. Regarding GUUGCGUUGGCGUAAUGGUAAGGCGUCUCCCUGCUCAGGAGAAGACUGCGGGUUCGAGUCCCGUGCGGAACG, the yeast fitness is at most 0.5. In the case of GUUCCGUUGGCCUAAUGGUAACGCGUCUCCCUCCCAGAGAGAAGUCUGCGGGUUCGAGUCCCGUACGGAGCG, the yeast fitness is at most 0.5. Turning to GUUCAGUUGGCGCAAUGGUAACGCGUCUCCCUCCUAAGGAGAAGACUGCGGGUUCGAGUCCCGUACGGAACG, the yeast fitness is 0.926. For GUUCCGUUGGCGUAAUGGUAACGGGUCUCCCUCAAAAGGAGAAGAUUACGGGUUCGAGUGCCGUAUGGAACG the value was 0.558; for GUUCCGUUGGCGUAAUGGUAACGUGUCUCCCACCUAAGGAGAAGACUGCGGGUUCGAGUCCCGUACGGAACG, 0.784. As for GUUCCGUUGGCGUAAUGGUAACGCGUCUCCCUCCUUAGGAGAAGACUGCGAGUUCGACACCCGUACGGAACG, the yeast fitness is at most 0.5. Consider GUUCCGUUUGCGCAAUGGUAACGCGUCUCCCUCCUAAGGAGAAGACUGCGGGUUCGCGUCCCGUAAGGAACG, for which the yeast fitness was at most 0.5. Turning to GUUCCGUUGGCGUAAUGGUAACGCGUCCCCCUCGUAACGAGAAGCCUGCGGGUUCGAGUCCCGUACGGAACG, the yeast fitness is at most 0.5. In the case of GUUCCGUUGGCGUAAUGGUGACGCGACUCCCUCCUAAGGAGAAGACUGCGGGUUCGAGUCCCGUACGGAACG, the yeast fitness was determined as 0.884. For GUGGCGUUGGCGUAAUGGUAACGCGUCUCCCUCCUAAGGAGAAGACUGGGGGUUCGAGUCCCGUACGGAACG the value was 0.826. Regarding GUUCCGUUGGCGUAAUGGUAACGCGUCUCCCUCCUAAGGAGAAGACUGCGGGUUCAACUCCCGAACGGGACG, the yeast fitness came out at 0.545. As to GUUCCAUUGGCGUAAUGGUAACGCGUCUCCCUCCUAAGGAGAAGACUGCGAGUUCGAGUGCCGUACGGAACG, the yeast fitness was at most 0.5. Turning to GGUCCGUUGGCGUAAUGGUAACGCGUCUCCCUCCUAAGGAGAAGACUGUGGAUUCGAGUCCCGUACGCAACG, the yeast fitness was at most 0.5.

Regarding GUUCCGUUGGCGUAAUGGUAACGCGUCUCGCUCCUAAGGGGAAGACUGCGGCUUCGCGUUCCGUACGGACCG, the yeast fitness was at most 0.5. For GUACCGUAGGCGUAAUGGUAACGCCUCUCACUCCUAAGGAGAAGACUGCGGGUCCGAGUCCCGUACGGAACG the value was at most 0.5; for GUUCCGUUGGCGUAAUGGUAACGCGUCUCCCUCCCAAGGAGAAGACAGUGGGUUCGAGUCCCGUACGGAACG, 0.603. With GUUCCGUUGGCGUAAUAGUAACGCGUCUCCCUCCUAAGGAGAAGACUGCGGGUUCGAGUCACAUACGGAACG the figure was 0.66; with GUUCCGUUGGAGUAAUAGUAACGCGUCUCCCUCCUAAGGAGAAGACUGCGGGUUCGAGUCCUGUAUGGAACG, at most 0.5.
